Activity calls are given as the source filed them. No cut-off for these calls is given here.
Key:
[1] = target: T1, Nuclear factor erythroid 2-related factor 2 (Rattus norvegicus) (UniProt O54968); test: Activation of Nrf2 in rat PC12 cells assessed as increase in GCLC protein level after 24 hrs by Western blot analysis; type: cell-based; conditions: PC-12, filed as activator, dose 5-20 µM
T1 sequence (whole entry): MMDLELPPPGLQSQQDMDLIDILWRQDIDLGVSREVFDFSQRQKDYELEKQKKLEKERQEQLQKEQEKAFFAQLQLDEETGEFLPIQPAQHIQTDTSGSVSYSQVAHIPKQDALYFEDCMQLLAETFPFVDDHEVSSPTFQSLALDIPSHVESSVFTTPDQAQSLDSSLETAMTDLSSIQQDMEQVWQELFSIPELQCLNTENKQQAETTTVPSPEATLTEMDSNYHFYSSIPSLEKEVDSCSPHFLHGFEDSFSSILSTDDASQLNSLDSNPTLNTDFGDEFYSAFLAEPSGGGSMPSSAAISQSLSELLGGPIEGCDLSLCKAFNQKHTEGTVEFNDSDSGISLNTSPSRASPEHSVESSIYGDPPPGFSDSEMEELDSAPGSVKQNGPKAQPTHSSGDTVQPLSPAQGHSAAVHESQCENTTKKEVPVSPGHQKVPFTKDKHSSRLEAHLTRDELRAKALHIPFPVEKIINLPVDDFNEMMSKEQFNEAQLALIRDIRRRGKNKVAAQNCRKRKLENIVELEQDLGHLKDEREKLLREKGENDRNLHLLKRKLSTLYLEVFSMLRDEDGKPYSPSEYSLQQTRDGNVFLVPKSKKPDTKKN
Outline: (§1)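 PC12 cells treated with compound for 24 h at rising concentrations; NQO1, HO-1, TrxR1, GCLM, GCLC protein detected by Western blot.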

[2] = Antioxidant activity assessed as DPPH radical scavenging activity; type: functional
[3] = target: T2, Nuclear factor erythroid 2-related factor 2 (Mus musculus) (UniProt Q60795); test: Activation of Nrf2 in mouse BV2 cells assessed as upregulation of GCLC protein expression after 24 hrs by Western blot analysis; type: cell-based; conditions: BV-2, filed as activator, dose 5-20 µM
T2 sequence (whole entry): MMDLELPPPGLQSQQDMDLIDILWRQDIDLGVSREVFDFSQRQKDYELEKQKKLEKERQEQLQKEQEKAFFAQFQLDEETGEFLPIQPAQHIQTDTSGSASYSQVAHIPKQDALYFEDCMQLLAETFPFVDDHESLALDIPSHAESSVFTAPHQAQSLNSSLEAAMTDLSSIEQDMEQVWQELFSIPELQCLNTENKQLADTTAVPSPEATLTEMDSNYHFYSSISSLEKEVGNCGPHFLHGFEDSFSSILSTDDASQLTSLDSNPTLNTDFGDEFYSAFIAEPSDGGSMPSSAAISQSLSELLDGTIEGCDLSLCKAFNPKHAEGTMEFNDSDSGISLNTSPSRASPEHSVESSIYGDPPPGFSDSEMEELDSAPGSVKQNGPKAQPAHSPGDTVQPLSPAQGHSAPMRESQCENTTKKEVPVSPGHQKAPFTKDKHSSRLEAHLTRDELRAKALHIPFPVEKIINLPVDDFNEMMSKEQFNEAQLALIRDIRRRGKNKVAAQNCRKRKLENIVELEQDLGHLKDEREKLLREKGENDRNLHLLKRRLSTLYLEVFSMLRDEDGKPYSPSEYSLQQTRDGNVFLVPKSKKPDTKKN
Outline: (§2)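 BV2 microglia exposed to compound for 24 h over a concentration series; Nrf2, NQO1, HO-1, TrxR1, GCLM and GCLC protein levels read by Western blot.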

PC-12 [4] = test: Protection against 6-OHDA-induced apoptosis in rat PC12 cells assessed as early apoptotic cells at 10 uM incubated for 24 hrs by annexin V FITC/propidium iodide staining based flow cytometry (reference value: 19.2 %); type: functional
[5] = target: T2, Nuclear factor erythroid 2-related factor 2 (Mus musculus); test: Activation of Nrf2 in mouse BV2 cells assessed as upregulation of NQO-1 protein expression after 24 hrs by Western blot analysis; type: cell-based; conditions: BV-2, filed as activator, dose 5-20 µM; outline: as §2
PC-12 [6] = test: Protection against H2O2-induced apoptosis in rat PC12 cells assessed as late apoptotic cells at 20 uM incubated for 24 hrs by annexin V FITC/propidium iodide staining based flow cytometry (reference value: 16.2 %); type: functional
[7] = target: T2, Nuclear factor erythroid 2-related factor 2 (Mus musculus); test: Activation of Nrf2 in mouse BV2 cells assessed as decrease in LPS-induced NO production pretreated with compound followed by LPS stimulation after 18 hrs by Griess reagent based assay; type: cell-based; conditions: BV-2, filed as activator, dose 5-20 µM
Outline: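 BV2 microglia pretreated with compound, then LPS (1µg/mL) for 18 h; NO in medium measured by Griess method; mean ± SD, n = 3.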

BV-2 = test: Antiinflammatory activity in mouse BV2 cells transfected with Nrf2 siRNA assessed as inhibition of LPS-induced IL-6 production at 20 uM pretreated with compound followed by LPS stimulation for 18 hrs
PC-12 [8] = test: Protection against 6-OHDA-induced apoptosis in rat PC12 cells assessed as late apoptotic cells at 5 uM incubated for 24 hrs by annexin V FITC/propidium iodide staining based flow cytometry (reference value: 7.6 %); type: functional
PC-12 [9] = test: Protection against 6-OHDA-induced oxidative damage in rat PC12 cells assessed as intracellular ROS level by measuring mean fluorescence intensity at 10 uM pretreated with compound followed by 6-OHDA stimulation by DCFH-DA staining based flow cytometry (reference value: 26327.34); type: functional
PC-12 [10] = test: Protection against 6-OHDA-induced apoptosis in rat PC12 cells assessed as necrotic cells at 10 uM incubated for 24 hrs by annexin V FITC/propidium iodide staining based flow cytometry (reference value: 1.1 %); type: functional
[11] = target: T1, Nuclear factor erythroid 2-related factor 2 (Rattus norvegicus); test: Activation of Nrf2 in rat PC12 cells assessed as increase in NQO1 protein level after 24 hrs by Western blot analysis; type: cell-based; conditions: PC-12, filed as activator, dose 5-20 µM; outline: as §1
PC-12 [12] = test: Protection against H2O2-induced oxidative damage in rat PC12 cells assessed as intracellular ROS level by measuring mean fluorescence intensity at 5 uM pretreated with compound followed by H2O2 stimulation by DCFH-DA staining based flow cytometry (reference value: 233032.55); type: functional
PC-12 [13] = test: Protection against H2O2-induced apoptosis in rat PC12 cells assessed as viable cells at 10 uM incubated for 24 hrs by annexin V FITC/propidium iodide staining based flow cytometry (reference value: 79.3 %); type: functional; conditions: read-out: Activity
PC-12 [14] = test: Neuroprotective activity against H2O2-induced cell damage in rat PC12 cells preincubated for 24 hrs followed by H2O2 treatment by MTT assay; type: functional, cell-based; conditions: dose 5-20 µM
Outline: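 PC12 cells pretreated 24 h with compound (5, 10, 20 μM), then H₂O₂ (200 μM) or 6-OHDA (150 μM); viability by MTT; mean ± SD, three independent experiments.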

[15] = target: T1, Nuclear factor erythroid 2-related factor 2 (Rattus norvegicus); test: Activation of Nrf2 in rat PC12 cells assessed as increase in HO-1 protein level after 24 hrs by Western blot analysis; type: cell-based; conditions: PC-12, filed as activator, dose 5-20 µM; outline: as §1
PC-12 [16] = test: Protection against H2O2-induced oxidative damage in rat PC12 cells assessed as intracellular ROS level by measuring mean fluorescence intensity at 10 uM pretreated with compound followed by H2O2 stimulation by DCFH-DA staining based flow cytometry (reference value: 233032.55); type: functional
PC-12 [17] = test: Protection against H2O2-induced apoptosis in rat PC12 cells assessed as early apoptotic cells at 5 uM incubated for 24 hrs by annexin V FITC/propidium iodide staining based flow cytometry (reference value: 3.9 %); type: functional

CCN(C)C(=O)N1CCN(C(=O)/C=C/c2ccc(F)cc2)C1=O
Activity [1]: Dose-dependent effect
Activity [2]: inactive
Activity [3]: Dose-dependent effect
Activity (PC-12 [4]): 7.4%
Activity [5]: Dose-dependent effect
Activity (PC-12 [6]): 3.7%
Activity [7]: Dose-dependent effect
Activity (BV-2): inactive
Activity (PC-12 [8]): 6.4%
Flu intensity (PC-12 [9]): 12110.88
Activity (PC-12 [10]): 1%
Activity [11]: Dose-dependent effect
Flu intensity (PC-12 [12]): 205329.36
viability at 10 µM (PC-12 [13]): 92.4%
Activity (PC-12 [14]): Dose-dependent effect
Activity [15]: Dose-dependent effect
Flu intensity (PC-12 [16]): 146612.92
Activity (PC-12 [17]): 5.1%
